Here are results for three compounds from ChEMBL document CHEMBL3856209, “Novel pyrazolopyridine derivatives as potential angiogenesis inhibitors: Synthesis, biological evaluation and transcriptome-based mechanistic analysis” (Eur J Med Chem, 2016).

Calls of active or inactive are those of the source.

The subject of assay [1] is HUVEC. Kind of assay: Effect on KIF22 gene expression in serum-starved HUVEC after 24 hrs by microarray analysis relative to control. It is filed as functional, Homo sapiens. The procedure, abridged: (§1)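 Confluent, serum-starved HUVEC (pooled from 3–5 donors, passage ≤4) treated with 2 μM compound or vehicle with 2.5% FBS for 6 h or 24 h. Total RNA hybridized to Illumina Human-HT12 arrays. Data were background-corrected, vst-transformed and rsn-normalized. Hits called by moderated paired t-test versus DMSO-treated cells, p < 0.05 and log2 fold change >|0.5|.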

The test system of assay [2] is HUVEC. Kind of assay: Effect on RETSAT gene expression in serum-starved HUVEC after 24 hrs by microarray analysis relative to control. It is filed as functional, Homo sapiens.
Assay [3] concerns HUVEC. As to the kind of experiment: Effect on TAOK1 gene expression in serum-starved HUVEC after 24 hrs by microarray analysis relative to control. It is filed as functional, Homo sapiens.
The subject of assay [4] is HUVEC. As to the kind of experiment: Effect on ELMOD1 gene expression in serum-starved HUVEC after 6 hrs by microarray analysis relative to control. The format is functional, Homo sapiens. The procedure, abridged:
as §1

Assay [5] relates to HUVEC. As to the kind of experiment: Effect on ITGA2 gene expression in serum-starved HUVEC after 24 hrs by microarray analysis relative to control. The format is functional, Homo sapiens. The procedure, abridged: as §1
The subject of assay [6] is HUVEC. As to the kind of experiment: Effect on CKS1B gene expression in serum-starved HUVEC after 24 hrs by microarray analysis relative to control. The format is functional, Homo sapiens. The gist of the method:
(§2)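 Serum-starved confluent HUVEC treated with 2 μM compound or DMSO in 2.5% FBS for 6 h or 24 h; RNA hybridized to Illumina Human-HT12 arrays. Data background-corrected, vst-transformed and rsn-normalized. Differential probes called by moderated paired t-test (limma) at p < 0.05 and log2 fold change >|0.5| vs DMSO.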

For assay [7], the system named is HUVEC. Kind of assay: Effect on MBNL2 gene expression in serum-starved HUVEC after 24 hrs by microarray analysis relative to control. The format is functional, Homo sapiens. The gist of the method:
(§3)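 Serum-starved confluent HUVEC (pooled from 3–5 donors, passage ≤4) were treated with 2 μM compound or vehicle in 2.5% FBS for 6 h or 24 h, and total RNA was isolated. Hybridization was on Illumina Human-HT12. Data were processed with bgAdjust, vst and rsn normalization. Changes versus DMSO were called by moderated paired t-test at p < 0.05 and |log2 fold change| > 0.5.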

The subject of assay [8] is HUVEC. As to the kind of experiment: Effect on PNISR gene expression in serum-starved HUVEC after 24 hrs by microarray analysis relative to control. The format is functional, Homo sapiens. The gist of the method:
as §3

Assay [9] deals with HUVEC. As to the kind of experiment: Effect on BIRC5 gene expression in serum-starved HUVEC after 6 hrs by microarray analysis relative to control. It is filed as functional, Homo sapiens. The gist of the method:
as §2

Assay [10] concerns HUVEC. Kind of assay: Effect on ANKRD1 gene expression in serum-starved HUVEC after 6 hrs by microarray analysis relative to control. The format is functional, Homo sapiens. The gist of the method: (§4)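 Confluent serum-starved HUVEC (primary, pooled from 3–5 donors, passage ≤4) treated with 2 μM compound or DMSO vehicle in 2.5% FBS for 6 h or 24 h. Total RNA hybridized to Illumina Human-HT12 arrays, background-corrected, vst-transformed and rsn-normalized. Differential expression versus DMSO by moderated paired t-test (p < 0.05, |log2 fold change| > 0.5).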

The test system of assay [11] is HUVEC. Kind of assay: Effect on CYTL1 gene expression in serum-starved HUVEC after 6 hrs by microarray analysis relative to control. It is filed as functional, Homo sapiens. The gist of the method:
as §4

The subject of assay [12] is HUVEC. Kind of assay: Effect on CD68 gene expression in serum-starved HUVEC after 6 hrs by microarray analysis relative to control. The format is functional, Homo sapiens. The procedure, abridged:
as §2

Assay [13] deals with HUVEC. As to the kind of experiment: Effect on NEDD9 gene expression in serum-starved HUVEC after 24 hrs by microarray analysis relative to control. The format is functional, Homo sapiens. The gist of the method:
as §3

For assay [14], the system named is HUVEC. Kind of assay: Effect on HLA-DMA gene expression in serum-starved HUVEC after 24 hrs by microarray analysis relative to control. The format is functional, Homo sapiens.
For assay [15], the system named is HUVEC. As to the kind of experiment: Effect on RN7SK gene expression in serum-starved HUVEC after 6 hrs by microarray analysis relative to control. It is filed as functional, Homo sapiens.
Assay [16] concerns HUVEC. As to the kind of experiment: Effect on FAM213A gene expression in serum-starved HUVEC after 6 hrs by microarray analysis relative to control. The format is functional, Homo sapiens. The procedure, abridged: as §4
Assay [17] concerns HUVEC. As to the kind of experiment: Effect on HJURP gene expression in serum-starved HUVEC after 6 hrs by microarray analysis relative to control. The format is functional, Homo sapiens.
The subject of assay [18] is HUVEC. Kind of assay: Effect on FTH1P8 gene expression in serum-starved HUVEC after 6 hrs by microarray analysis relative to control. The format is functional, Homo sapiens. The procedure, abridged:
as §1

In assay [19] the test system is HUVEC. Kind of assay: Effect on CYBA gene expression in serum-starved HUVEC after 6 hrs by microarray analysis relative to control. The format is functional, Homo sapiens. The procedure, abridged:
as §4

The subject of assay [20] is HUVEC. Kind of assay: Effect on HLA-B gene expression in serum-starved HUVEC after 24 hrs by microarray analysis relative to control. It is filed as functional, Homo sapiens. The gist of the method: as §1
For assay [21], the system named is HUVEC. Kind of assay: Effect on CYTL1 gene expression in serum-starved HUVEC after 24 hrs by microarray analysis relative to control. The format is functional, Homo sapiens. The procedure, abridged: (§5)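 Serum-starved confluent HUVEC (primary, pooled from 3–5 donors, passage ≤4) treated with 2 μM test compound or DMSO vehicle (working dilutions ≤0.1% v/v) in presence of 2.5% FBS for 6 h or 24 h; total RNA hybridized to Illumina Human-HT12 arrays; background correction, vst, rsn normalization; moderated paired t-test versus DMSO, thresholds p < 0.05 and log2 fold change >|0.5|.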

In assay [22] the test system is HUVEC. As to the kind of experiment: Effect on ACLY gene expression in serum-starved HUVEC after 6 hrs by microarray analysis relative to control. It is filed as functional, Homo sapiens. The procedure, abridged: as §2
In assay [23] the test system is HUVEC. Kind of assay: Effect on UBE2J1 gene expression in serum-starved HUVEC after 6 hrs by microarray analysis relative to control. The format is functional, Homo sapiens.
Assay [24] has as its system HUVEC. As to the kind of experiment: Effect on UHRF1 gene expression in serum-starved HUVEC after 6 hrs by microarray analysis relative to control. It is filed as functional, Homo sapiens.
A short description of assay [25]: Upregulation of HMGCS1 gene expression in serum-starved HUVEC at 2 uM after 24 hrs by qRT-PCR analysis. The settings on record: Homo sapiens. The format is functional, cell-based. A general note: Real-time PCR tracks product formation cycle by cycle.
The test system of assay [26] is HUVEC. As to the kind of experiment: Effect on HLA-DPA1 gene expression in serum-starved HUVEC after 24 hrs by microarray analysis relative to control. The format is functional, Homo sapiens. The gist of the method:
as §1

The subject of assay [27] is HUVEC. As to the kind of experiment: Effect on KCNAB1 gene expression in serum-starved HUVEC after 6 hrs by microarray analysis relative to control. The format is functional, Homo sapiens. The procedure, abridged:
as §1

Assay [28] concerns HUVEC. Kind of assay: Effect on SPRY4 gene expression in serum-starved HUVEC after 24 hrs by microarray analysis relative to control. It is filed as functional, Homo sapiens.
In assay [29] the test system is HUVEC. As to the kind of experiment: Effect on KITLG gene expression in serum-starved HUVEC after 24 hrs by microarray analysis relative to control. The format is functional, Homo sapiens. The procedure, abridged:
as §3

In assay [30] the test system is HUVEC. As to the kind of experiment: Effect on ANGPT2 gene expression in serum-starved HUVEC after 6 hrs by microarray analysis relative to control. The format is functional, Homo sapiens. The procedure, abridged: as §2
In assay [31] the test system is HUVEC. As to the kind of experiment: Effect on PRR11 gene expression in serum-starved HUVEC after 6 hrs by microarray analysis relative to control. The format is functional, Homo sapiens. The gist of the method:
as §3

Assay [32] can be described thus: Downregulation of CDC20 gene expression in serum-starved HUVEC at 2 uM after 24 hrs by qRT-PCR analysis. It is filed as functional, cell-based. The settings on record: Homo sapiens. The gist of the method:
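Serum-starved confluent HUVEC treated with 2 μM compound or vehicle in 2.5% FBS for 24 h. Total RNA isolated and qRT-PCR run in triplicate (95 °C 5 min; 40 cycles of 95 °C 5 s, 58 °C 20 s, 72 °C 5 s), normalized to RPS18S. Fold change vs control, n = 3.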

The subject of assay [33] is HUVEC. Kind of assay: Effect on ASAP1 gene expression in serum-starved HUVEC after 24 hrs by microarray analysis relative to control. The format is functional, Homo sapiens. The gist of the method:
as §5

Assay [34] has as its system HUVEC. Kind of assay: Effect on CXCR4 gene expression in serum-starved HUVEC after 24 hrs by microarray analysis relative to control. It is filed as functional, Homo sapiens. The gist of the method: as §4
The test system of assay [35] is HUVEC. Kind of assay: Effect on CDK1 gene expression in serum-starved HUVEC after 24 hrs by microarray analysis relative to control. The format is functional, Homo sapiens. The procedure, abridged:
as §2

`COc1ccc(Cn2nc(-c3ccccc3)c3cc(Nc4ccc(N5CCN(C)CC5)cc4)nc(N4CCNCC4)c32)cc1`: the log2FC in the assay with HUVEC [1] is -0.5297; in the assay on HUVEC [2], -0.5409; in the assay on HUVEC [3], 0.6142.
Regarding `COc1ccc(Cn2nc(-c3ccccc3)c3cc(Cl)nc(N4CCNCC4)c32)cc1`, the log2FC is on record as -0.1337 in the assay on HUVEC [4]; -0.0226 with HUVEC [5]; -0.5699 with HUVEC [6]; 0.526 with HUVEC [7]; 0.0521 in the assay on HUVEC [8]. In addition, the “fold change (FC)” value in the assay on HUVEC [9] turned out to be 0.0293.
Regarding `COc1ccc(Cn2nc(-c3ccccc3)c3cc(Nc4ccc(N5CCN(C)CC5)cc4)nc(N4CCN(C)CC4)c32)cc1`, the “fold change (FC)” value with HUVEC [10] is listed as -0.5735; with HUVEC [11], 0.0261; in the assay on HUVEC [12], 0.5187; with HUVEC [14], -0.8514; in the assay with HUVEC [16], -0.0934; in the assay on HUVEC [17], -0.1528. Besides, the “fold change (FC)” value was found to be 0.2063 in the assay with HUVEC [18]; 0.1437 with HUVEC [19]; 0.5166 in the assay with HUVEC [21]; 0.4312 with HUVEC [22]; 0.012 in the assay with HUVEC [24]; 0.0717 in the assay on HUVEC [27]. In addition, the “fold change (FC)” value with HUVEC [28] worked out at 0.9471; in the assay with HUVEC [30], 0.2528; in the assay on HUVEC [33], 0.1181; in the assay with HUVEC [34], 0.6553. In addition, the log2FC in the assay with HUVEC [13] is 0.6094; with HUVEC [15], -0.8368; with HUVEC [20], -0.5811; in the assay on HUVEC [23], 0.4634; in the assay on HUVEC [26], -0.863; in the assay with HUVEC [29] it was 0.5605. Moreover, the results for the log2FC in the assay on HUVEC [31] and in the assay on HUVEC [35] were 0.0749 and -0.5092, respectively. In addition, the outcome in [25] and in assay [32] was Active.
